Laboratory results: ChEMBL document CHEMBL5032534, “COUPY Coumarins as Novel Mitochondria-Targeted Photodynamic Therapy Anticancer Agents” (J Med Chem, 2021)
Blank lines part the entries; values can stand above or below the compound they belong to. Calls of active or inactive are those of the source. The calls are words filed in the database; no cut-off is given here.

What was measured:
[1] = tested on: HeLa; experiment: Induction of apoptosis in human HeLa cells assessed as increase in necrotic cells at 5 uM incubated for 30 mins in dark measured after 24 hrs by Annexin V-FITC/ Propidium iodide staining based flow cytometry analysis; format: functional, cell-based; conditions: time 24.5 hrs
Outline: (§1)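 HeLa cells were seeded at 1.5 × 10^5/well overnight and treated for 0.5 h, with or without 1 h visible-light irradiation, followed by 24 h recovery. Cells were trypsinized, resuspended in binding buffer, labelled with FITC-Annexin V and propidium iodide for 15 min at room temperature in the dark, and analysed by flow cytometry. Cisplatin (30 μM) served as positive control.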

[2] = tested on: HeLa; experiment: Effect on cell cycle distribution in human HeLa cells assessed as reduction in G1 phase population at 5 uM preincubated for 30 mins in dark followed by light irradiation for 1 hr by RNase/propidium iodide staining based FACS analysis; format: functional; conditions: time 1.5 hrs
Outline: (§2)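 HeLa cells were seeded at 1.5 × 10^5/well and treated for 0.5 h, with or without 1 h visible-light irradiation, followed by 24 h recovery. Cells were fixed in ice-cold 70% ethanol for 1 h and stained with PI (40 μg/mL) plus RNase (1 μg/mL) for 30 min at 310 K. Analysis was by flow cytometry in the FL2-A channel. At least two independent experiments, n = 3.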

[3] = tested on: HeLa; experiment: Induction of ROS generation in human HeLa cells at 5 uM incubated for 1 hr in dark followed by irradiation with visible light for 1 hr under hypoxic condition in presence of Trolox by DCFH-DA staining based flow cytometric analysis; format: functional, cell-based; conditions: time 2.0 hrs
Outline: (§3)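 HeLa cells were seeded at 2 × 10^4/well for 24 h under 21% or 2% O2. They were co-treated with 5 μM compound plus a scavenger, which stayed present throughout: NAC 5 mM, NaN3 5 mM, mannitol 50 mM, tiron 5 mM, sodium pyruvate 10 mM or Trolox 0.1 mM. Cells were held 1 h dark, then 1 h under visible light, stained 30 min with 10 μM DCFH-DA, trypsinized and analysed by flow cytometry. At least two independent experiments, n = 3.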

[4] = Drug uptake in nucleolus of human HeLa cells assessed as drug accumulation at 0.5 uM measured after 30 mins by confocal microscopic analysis; format: ADME, subcellular; conditions: 0.5 h
Outline: (§4)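 HeLa cells in high-glucose DMEM with 10% fetal calf serum were seeded on glass-bottom dishes for 24 h, then loaded with compound for 30 min at 37 °C. They were washed three times with DPBS and kept in phenol-red-free low-glucose DMEM. Live cells were imaged by confocal microscopy at 37 °C with 5% CO2, excited at 561 nm, with emission collected from 570 to 670 nm.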

[5] = Drug uptake in human HeLa cells at 0.5 uM incubated for 30 mins by confocal microscopic analysis; format: ADME, cell-based; conditions: 0.5 h; outline: as §4
[6] = tested on: HeLa; experiment: Induction of ROS generation in human HeLa cells at 5 uM incubated for 1 hr in dark followed by irradiation with visible light for 1 hr under normoxic condition in presence of Trolox by DCFH-DA staining based flow cytometric analysis; format: functional, cell-based; conditions: time 2.0 hrs; outline: as §3
[7] = tested on: HeLa; experiment: Induction of ROS generation in human HeLa cells at 5 uM incubated for 1 hr in dark followed by irradiation with visible light for 1 hr under hypoxic condition in presence of NaPyr by DCFH-DA staining based flow cytometric analysis; format: functional, cell-based; conditions: time 2.0 hrs; outline: as §3
[8] = tested on: HeLa; experiment: Induction of ROS generation in human HeLa cells at 5 uM incubated for 1 hr in dark followed by irradiation with visible light for 1 hr under normoxic condition in presence of 5 mM NAC by DCFH-DA staining based flow cytometric analysis; format: functional, cell-based; conditions: time 2.0 hrs; outline: as §3
[9] = Drug uptake in mitochondria of human HeLa cells assessed as drug accumulation at 0.5 uM measured after 30 mins by confocal microscopic analysis; format: ADME; conditions: 0.5 h; outline: as §4
[10] = tested on: HeLa; experiment: Induction of autophagy in human HeLa cells assessed as increase in MDC-positive autophagic vesicles at 5 uM preincubated for 30 mins followed by light irradiation for 1 hr and further incubated for 6 hrs in drug-free medium by MDC staining based confocal microscopic analysis; format: functional, cell-based; conditions: time 1.5 hrs
Outline: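 HeLa cells were seeded at 1.5 × 10^4 cells/cm2 in chamber slides and given 0.5 h compound incubation, then 1 h visible-light irradiation. Medium was replaced for a 6 h recovery. Cells were stained with monodansylcadaverine (0.05 mM in PBS, 10 min, 310 K) and imaged by confocal microscopy (ex 405 nm). Vacuoles were counted in at least 10 cells from two experiments. Controls were starvation in EBSS for 2 h and resveratrol 50 μM for 2 h.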

[11] = tested on: HeLa; experiment: Induction of ROS generation in human HeLa cells at 5 uM incubated for 1 hr in dark followed by irradiation with visible light for 1 hr under hypoxic condition in presence of 5 mM NAC by DCFH-DA staining based flow cytometric analysis; format: functional, cell-based; conditions: time 2.0 hrs; outline: as §3
[12] = Induction of singlet oxygen generation in air-saturated DCM solution assessed as reduction in 1,3-diphenylisobenzofuran absorption irradiated with 505 nanometer green light by DPBF-based assay; format: functional
[13] = tested on: HeLa; experiment: Effect on cell cycle distribution in human HeLa cells at 5 uM incubated for 30 mins in dark by RNase/propidium iodide staining based FACS analysis; format: functional; outline: as §2
[14] = tested on: HeLa; experiment: Induction of mitochondrial membrane potential loss in human HeLa cells at 5 uM measured after 24 hrs by JC-1 dye-based flow cytometric analysis; format: functional, cell-based
Outline: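 HeLa cells were seeded at 1.5 × 10^5 in 12-well plates for 24 h and treated for 24 h. Vehicle control held 0.4% DMSO and antimycin A (50 μM) served as positive control. Cells were stained with JC-1 (1 μM, 20 min) and analysed by flow cytometry (10^4 events; ex 488 nm; green 530 nm and red 585 nm channels). At least two independent experiments.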

[15] = tested on: HeLa; experiment: Induction of ROS generation in human HeLa cells assessed as increase in intracellular ROS level at 5 uM incubated for 1 hr in dark followed by irradiation with visible light for 1 hr under hypoxic condition by DCFH-DA staining based flow cytometric analysis; format: functional, cell-based; conditions: time 2.0 hrs; outline: as §3
[16] = tested on: HeLa; experiment: Induction of apoptosis in human HeLa cells assessed as increase in early apoptotic cells at 5 uM preincubated for 30 mins in dark followed by irradiation for 1 hr and measured after 24 hrs by Annexin V-FITC/ Propidium iodide staining based flow cytometry analysis; format: functional, cell-based; conditions: time 25.5 hrs; outline: as §1
[17] = tested on: HeLa; experiment: Induction of autophagy in human HeLa cells […] pretreated with wortmannin for 1 hr followed by irradiation schedule for 1 hr by MDC staining based confocal microscopic analysis; format: functional
[18] = tested on: HeLa; experiment: Induction of superoxide anion generation in human HeLa cells assessed as increase in DHE fluorescence at 5 uM incubated for 1 hr in dark followed by irradiation with visible light for 1 hr under hypoxic condition in presence of tiron by DHE staining based flow cytometric analysis; conditions: time 2.0 hrs
[19] = tested on: HeLa; experiment: Induction of ROS generation in human HeLa cells at 5 uM incubated for 1 hr in dark followed by irradiation with visible light for 1 hr under hypoxic condition in presence of NaN3 by DCFH-DA staining based flow cytometric analysis; format: functional, cell-based; conditions: time 2.0 hrs; outline: as §3
[20] = Drug uptake in mitochondria of human HeLa cells assessed as drug accumulation at 5 uM measured after 30 mins by confocal microscopic analysis; format: ADME; conditions: 0.5 h; outline: as §4
[21] = Drug uptake in nucleolus of human HeLa cells assessed as drug accumulation at 5 uM measured after 30 mins by confocal microscopic analysis; format: ADME, subcellular; conditions: 0.5 h; outline: as §4
[22] = Drug uptake in human HeLa cells at 5 uM incubated for 30 mins by confocal microscopic analysis; format: ADME, cell-based; conditions: 0.5 h; outline: as §4

- Drug uptake [4]: Active
- Drug uptake [5]: Active
- Drug uptake [9]: Active
Structure (SMILES): CCN(CC)c1ccc2c(c1)O/C(=C(/C#N)c1cc[n+](C)cc1)C=C2C
- Activity [1]: Active
- Activity [2]: Active
- Activity [3]: Active
- Activity [6]: inactive
- Activity [7]: Active
- Activity [8]: inactive
- Activity [10]: Active
- Activity [11]: inactive
- Activity [12]: Active
- Activity [13]: inactive
- Activity [14]: inactive
- Activity [15]: inactive
- Activity [16]: Active
- Activity [17]: inactive
- Activity [18]: Active
- Activity [19]: Active

- Drug uptake [20]: Not Active
- Drug uptake [21]: Active
- Drug uptake [22]: Active
Structure (SMILES): CCN(CC)c1ccc2c(c1)O/C(=C(/C#N)c1ccncc1)C=C2C
